We go through 15 molecules from ChEMBL document CHEMBL1124207, “Effect of the CH2NH and CH2NAc peptide bond isosteres on the antagonistic and histamine releasing activities of a luteinizing hormone-releasing hormone analogue” (1988).

What all share (format): functional
For test [1], the species on record is Rattus norvegicus. The test can be described thus: Antiovulatory activity expressed as the percentage of rats blocked at 12 ug. In a few lines:
(§1)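 Female Sprague-Dawley rats dosed in a 40% propane-1,2-diol/0.9% saline vehicle in a standard antiovulatory assay. The read-out is ovulation block, reported as the percentage of n rats not ovulating at x μg of analogue.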

For test [2], the species on record is Rattus norvegicus. Nature of the test: Antiovulatory activity expressed as the percentage of rats blocked at 6 ug. The procedure, abridged:
as §1

Test [3] is filed under the species Rattus norvegicus. Nature of the test: In vitro histamine releasing activity determined with peritoneal mast cells from male Sprague-Dawley rats. The conditions noted are these: Mast cell, read-out: ED50 (the source's name).
The species entered for test [4] is Rattus norvegicus. Nature of the test: Antiovulatory activity expressed as the percentage of rats blocked at 50 ug. In a few lines:
as §1

The species named for test [5] is Rattus norvegicus. Nature of the test: Antiovulatory activity expressed as the percentage of rats blocked at 0.5 ug. The procedure, abridged: as §1

Values after ≈ are worked out from the molar mass of the structure shown. Square brackets hold non-standard residues; d marks the D form. Peptide text beside a SMILES is read from it. d2Nal = N[C@H](Cc1ccc2ccccc2c1)C(=O)O

Take `CC(=O)N[C@H](Cc1ccc2ccccc2c1)C(=O)N[C@H](Cc1ccccc1)C(=O)N[C@H](Cc1ccccc1)C(=O)N[C@@H](CO)C(=O)N[C@@H](Cc1ccc(O)cc1)C(=O)N[C@H](CCCN=C(N)N)C(=O)N[C@@H](Cc1ccccc1)C(=O)N[C@@H](CCCN=C(N)N)C(=O)N1CCC[C@@H]1CN[C@H](C)C(=O)O`: the Rats blocked in the test filed under Rattus norvegicus [1] was 92%; in the test listed under Rattus norvegicus [2] it was 44%. In the test listed under Rattus norvegicus [3], the EC50 turned out to be 0.21 µg/mL (≈ 0.148 µM).
Turning to `CC(=O)N[C@H](Cc1ccc2ccccc2c1)C(=O)N[C@H](Cc1ccccc1)C(=O)N[C@H](Cc1ccccc1)C(=O)N[C@@H](CO)C(=O)N[C@@H](Cc1ccc(O)cc1)C(=O)N[C@@H](CCCCN)CN(C(C)=O)[C@@H](Cc1ccccc1)C(=O)N[C@@H](CCCN=C(N)N)C(=O)N1CCC[C@H]1C(=O)N[C@H](C)C(=O)O`, in the test listed under Rattus norvegicus [4], the Rats blocked is 33%. Further, the EC50 in the test filed under Rattus norvegicus [3] was 1.5 µg/mL (≈ 1.05 µM).
The molecule `CC(=O)N[C@H](Cc1ccc2ccccc2c1)C(=O)N[C@H](Cc1ccccc1)C(=O)N[C@H](Cc1ccccc1)C(=O)N[C@@H](CO)C(=O)N[C@@H](Cc1ccc(O)cc1)C(=O)N[C@@H](CCCCN)CN[C@@H](Cc1ccccc1)C(=O)N[C@@H](CCCN=C(N)N)C(=O)N1CCC[C@H]1C(=O)N[C@H](C)C(=O)O` displayed a Rats blocked in the test filed under Rattus norvegicus [4] of 60%. Also, in the test listed under Rattus norvegicus [3], the EC50 came to 1.9 µg/mL (≈ 1.37 µM).
Molecule `CC(=O)N[C@H](Cc1ccc2ccccc2c1)C(=O)N[C@H](CN[C@H](Cc1ccccc1)C(=O)N[C@@H](CO)C(=O)N[C@@H](Cc1ccc(O)cc1)C(=O)N[C@H](CCCN=C(N)N)C(=O)N[C@@H](Cc1ccccc1)C(=O)N[C@@H](CCCN=C(N)N)C(=O)N1CCC[C@H]1C(=O)N[C@H](C)C(=O)O)Cc1ccccc1` had a Rats blocked in the test listed under Rattus norvegicus [4] of 0%. The EC50 in the test listed under Rattus norvegicus [3] was found to be 0.35 µg/mL (≈ 0.247 µM).
With `CC(=O)N[C@H](Cc1ccc2ccccc2c1)C(=O)N[C@H](Cc1ccccc1)C(=O)N[C@H](Cc1ccccc1)C(=O)N[C@@H](CO)C(=O)N[C@@H](Cc1ccc(O)cc1)CN(C(C)=O)[C@H](CCCN=C(N)N)C(=O)N[C@@H](Cc1ccccc1)C(=O)N[C@@H](CCCN=C(N)N)C(=O)N1CCC[C@H]1C(=O)N[C@H](C)C(=O)O`, in the test listed under Rattus norvegicus [4], the Rats blocked amounted to 0%. Also, in the test listed under Rattus norvegicus [3], the EC50 was determined as 4 µg/mL (≈ 2.74 µM).
In the test filed under Rattus norvegicus [2], `CCN(CC)[C@H](Cc1ccc2ccccc2c1)C(=O)N[C@H](Cc1ccccc1)C(=O)N[C@H](Cc1ccccc1)C(=O)N[C@@H](CO)C(=O)N[C@@H](Cc1ccc(O)cc1)C(=O)N[C@H](CCCN=C(N)N)C(=O)N[C@@H](Cc1ccccc1)C(=O)N[C@@H](CCCN=C(N)N)C(=O)N1CCC[C@H]1C(=O)N[C@H](C)C(=O)O` gave a Rats blocked of 0%. Moreover, the EC50 in the test filed under Rattus norvegicus [3] was found to be 0.45 µg/mL (≈ 0.312 µM).
As for `CCN[C@H](Cc1ccc2ccccc2c1)C(=O)N[C@H](Cc1ccccc1)C(=O)N[C@H](Cc1ccccc1)C(=O)N[C@@H](CO)C(=O)N[C@@H](Cc1ccc(O)cc1)C(=O)N[C@H](CCCN=C(N)N)C(=O)N[C@@H](Cc1ccccc1)C(=O)N[C@@H](CCCN=C(N)N)C(=O)N1CCC[C@H]1C(=O)N[C@H](C)C(=O)O`, the Rats blocked in the test filed under Rattus norvegicus [2] is on record as 17%. In addition, in the test filed under Rattus norvegicus [3], the EC50 turned out to be 0.34 µg/mL (≈ 0.24 µM).
Consider `CC(=O)N[C@H](Cc1ccc2ccccc2c1)C(=O)N[C@H](Cc1ccccc1)C(=O)N[C@H](Cc1ccccc1)C(=O)N[C@@H](CO)CN(C(C)=O)[C@@H](Cc1ccc(O)cc1)C(=O)N[C@H](CCCN=C(N)N)C(=O)N[C@@H](Cc1ccccc1)C(=O)N[C@@H](CCCN=C(N)N)C(=O)N1CCC[C@H]1C(=O)N[C@H](C)C(=O)O`, for which the Rats blocked in the test listed under Rattus norvegicus [4] came to 0%. In addition, the EC50 in the test filed under Rattus norvegicus [3] was determined as 0.45 µg/mL (≈ 0.309 µM).
Molecule `CC(=O)N[C@H](Cc1ccc2ccccc2c1)C(=O)N[C@H](Cc1ccccc1)C(=O)N[C@H](CN[C@@H](CO)C(=O)N[C@@H](Cc1ccc(O)cc1)C(=O)N[C@H](CCCN=C(N)N)C(=O)N[C@@H](Cc1ccccc1)C(=O)N[C@@H](CCCN=C(N)N)C(=O)N1CCC[C@H]1C(=O)N[C@H](C)C(=O)O)Cc1ccccc1` registered a Rats blocked in the test listed under Rattus norvegicus [4] of 0%. Besides, in the test filed under Rattus norvegicus [3], the EC50 was 0.43 µg/mL (≈ 0.304 µM).
`CC(=O)N[C@H](Cc1ccc2ccccc2c1)C(=O)N[C@H](Cc1ccccc1)C(=O)N[C@H](Cc1ccccc1)C(=O)N[C@@H](CO)C(=O)N[C@@H](Cc1ccc(O)cc1)C(=O)N[C@H](CCCN=C(N)N)C(=O)N[C@@H](Cc1ccccc1)C(=O)N[C@@H](CCCN=C(N)N)C(=O)N1CCC[C@@H]1CN(C(C)=O)[C@H](C)C(=O)O`: the Rats blocked worked out at 100% in the test listed under Rattus norvegicus [4] and 75% in the test filed under Rattus norvegicus [1]. Moreover, the EC50 in the test listed under Rattus norvegicus [3] was 0.28 µg/mL (≈ 0.192 µM).
`CC(=O)N[C@H](Cc1ccc2ccccc2c1)C(=O)N[C@H](Cc1ccccc1)C(=O)N[C@H](Cc1ccccc1)C(=O)N[C@@H](CO)C(=O)N[C@@H](Cc1ccc(O)cc1)C(=O)N[C@H](CCCN=C(N)N)C(=O)N[C@H](CN[C@@H](CCCN=C(N)N)C(=O)N1CCC[C@H]1C(=O)N[C@H](C)C(=O)O)Cc1ccccc1` came in with a Rats blocked in the test filed under Rattus norvegicus [4] of 0%. Besides, the EC50 in the test filed under Rattus norvegicus [3] is 0.46 µg/mL (≈ 0.325 µM).
In turn, `CC(=O)N[C@H](Cc1ccc2ccccc2c1)C(=O)N[C@H](Cc1ccccc1)C(=O)N[C@H](Cc1ccccc1)C(=O)N[C@@H](CO)C(=O)N[C@H](CN[C@H](CCCN=C(N)N)C(=O)N[C@@H](Cc1ccccc1)C(=O)N[C@@H](CCCN=C(N)N)C(=O)N1CCC[C@H]1C(=O)N[C@H](C)C(=O)O)Cc1ccc(O)cc1` yielded a Rats blocked in the test listed under Rattus norvegicus [1] of 100%. Besides, the EC50 in the test filed under Rattus norvegicus [3] was 1.5 µg/mL (≈ 1.06 µM).
For `CC(=O)N[C@H](Cc1ccc2ccccc2c1)C(=O)N[C@H](Cc1ccccc1)C(=O)N[C@H](Cc1ccccc1)C(=O)N[C@@H](CO)CN[C@@H](Cc1ccc(O)cc1)C(=O)N[C@H](CCCN=C(N)N)C(=O)N[C@@H](Cc1ccccc1)C(=O)N[C@@H](CCCN=C(N)N)C(=O)N1CCC[C@H]1C(=O)N[C@H](C)C(=O)O`, in that order: 63% and 0.19 µg/mL (≈ 0.134 µM).
Take `CC(=O)N[C@H](CN[C@H](Cc1ccccc1)C(=O)N[C@H](Cc1ccccc1)C(=O)N[C@@H](CO)C(=O)N[C@@H](Cc1ccc(O)cc1)C(=O)N[C@H](CCCN=C(N)N)C(=O)N[C@@H](Cc1ccccc1)C(=O)N[C@@H](CCCN=C(N)N)C(=O)N1CCC[C@H]1C(=O)N[C@H](C)C(=O)O)Cc1ccc2ccccc2c1`: in the test listed under Rattus norvegicus [4], the Rats blocked turned out to be 0%. Besides, the EC50 in the test listed under Rattus norvegicus [3] was determined as 1.5 µg/mL (≈ 1.06 µM).
The molecule `CC(=O)N[C@H](Cc1ccc2ccccc2c1)C(=O)N[C@H](Cc1ccccc1)C(=O)N[C@H](Cc1ccccc1)C(=O)N[C@@H](CO)C(=O)N[C@@H](Cc1ccc(O)cc1)C(=O)N[C@H](CCCN=C(N)N)C(=O)N[C@@H](Cc1ccccc1)C(=O)N[C@@H](CCCN=C(N)N)C(=O)N1CCC[C@H]1C(=O)N[C@H](C)C(N)=O` (Ac-[d2Nal][dF][dF]SY[dR]FRP[dA]-NH2) showed a Rats blocked in the test listed under Rattus norvegicus [5] of 56%. Also, the EC50 in the test filed under Rattus norvegicus [3] was found to be 0.11 µg/mL (≈ 0.077 µM).
